Source: ChEMBL document CHEMBL4665734, “Optimization of globomycin analogs as novel gram-negative antibiotics” (Bioorg Med Chem Lett, 2020)
Converted amounts (≈) assume the structure as drawn. Starred links: 1 amine or outer side, 2 acyl side, 3 side chain; linkers in the order of their positions; H or OH if unused. Non-standard residues stand in square brackets, D forms with d. Residues, ends and D or L forms follow the SMILES beside them. *: point of attachment. X6 = C[C@H](CO[C@H](CC1C[C@H]2CC[C@@H](C1)C2)[C@@H](C)C(=O)[*:2])N[*:1]; dAlaψ(CH2NBu)Nle = CCCC[C@@H](C(=O)[*:2])N(CCCC)C[C@@H](C)N[*:1]; X3 = C[C@H](CO[C@H](CC1CC2(CCC2)C1)[C@@H](C)C(=O)[*:2])N[*:1]; X10 = CCCCCC[C@@H](OC[C@@H](CC)N[*:1])[C@@H](C)C(=O)[*:2]; X8 = CCCCCC[C@@H](O[C@@H](C)CN[*:1])[C@@H](C)C(=O)[*:2]; X9 = CCCCCC[C@@H](OCCN[*:1])[C@@H](C)C(=O)[*:2]; Cyclobutyl(trans-3-NH2) = N[C@H]1C[C@H](*)C1; Gly(cHept) = N[C@H](C(=O)O)C1CCCCCC1; aThr = C[C@H](O)[C@H](N)C(=O)O; NMeL = CN[C@@H](CC(C)C)C(=O)O; Chg = N[C@H](C(=O)O)C1CCCCC1; NMeNva = CCC[C@H](NC)C(=O)O; Dap = NC[C@H](N)C(=O)O; X5 = NCCCNCCC*

Columns and labels:
[1] = Stability of the compound in human plasma assessed as parent compound remaining after 24 hrs; format: ADME, cell-free; settings: read-out: Stabilty
In short: (§1)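 Test compound incubated for 24 hour in human, rat or mouse plasma. Stability is reported as the percentage of parent compound remaining.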

[2] = Stability of the compound in mouse plasma assessed as parent compound remaining after 24 hrs; format: ADME, cell-free; settings: read-out: Stabilty; in short: as §1
Escherichia coli = experiment: Inhibition of LspA in Escherichia coli CFT073imp4213 harboring outer membrane-permeable mutant assessed as inhibition of bacterial growth
In short: (§2)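 Read-out is the minimum inhibitory concentration, reported in µM.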

Escherichia coli CFT073 = experiment: Inhibition of LspA in wild type Escherichia coli CFT073 assessed as inhibition of bacterial growth; in short: as §2
[3] = Growth inhibition of Staphylococcus aureus USA300
[4] = Stability of the compound in human plasma assessed as parent compound remaining after 6 hrs; format: ADME, cell-free; settings: read-out: Stabilty
In short: (§3)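 Test compound incubated for 6 hour in human or mouse plasma. Stability is reported as the percentage of parent compound remaining.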

[5] = Stability of the compound in mouse plasma assessed as parent compound remaining after 6 hrs; format: ADME, cell-free; settings: read-out: Stabilty; in short: as §3
[6] = Lipophilicity, logD of the compound at pH 7.4; settings: buffer, pH 7.4, logD
[7] = Stability of the compound in rat plasma assessed as parent compound remaining after 24 hrs; format: ADME, cell-free; settings: read-out: Stabilty; in short: as §1
[8] = Protein binding in rat plasma; format: ADME, cell-free; settings: read-out: PPB (converted)
[9] = Protein binding in mouse plasma; format: ADME, cell-free; settings: read-out: PPB (converted)
[10] = Clearance in rat liver microsomes; format: ADME, Microsome
In short: (§4)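 Intrinsic clearance in rat or mouse liver microsomes, expressed in mL/min/kg.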

[11] = Clearance in mouse liver microsomes; format: ADME, Microsome; in short: as §4
[12] = Clearance in iv dosed rat; format: ADME, organism-based; settings: in vivo
[13] = Half life in iv dosed rat; format: ADME, organism-based; settings: in vivo
[14] = Clearance in iv dosed mouse; format: ADME, organism-based; settings: in vivo
[15] = Half life in iv dosed mouse; format: ADME, organism-based; settings: in vivo
Enterobacter cloacae = experiment: Inhibition of LspA in Enterobacter cloacae assessed as inhibition of bacterial growth
Klebsiella pneumoniae = experiment: Inhibition of LspA in Klebsiella pneumoniae assessed as inhibition of bacterial growth
Pseudomonas aeruginosa = experiment: Inhibition of LspA in Pseudomonas aeruginosa assessed as inhibition of bacterial growth
Acinetobacter baumannii = experiment: Inhibition of LspA in Acinetobacter baumannii assessed as inhibition of bacterial growth
Jurkat = experiment: Cytotoxicity against human Jurkat cells; format: cell-based
In short: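 Jurkat cell growth assay. Result reported as antiproliferative EC50.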

SMILES: CCCCCC[C@H]1O[C@@H](C)CNC(=O)[C@H]([C@H](C)O)NC(=O)[C@H](CN)NC(=O)[C@H](C2CCCCC2)NC(=O)[C@H](CC(C)C)N(C)C(=O)[C@@H]1C (cyclo([Chg][Dap][aThr][X8][NMeL]))
- remaining at 24 h [1]: 91%
- remaining at 24 h [2]: 101%
- MIC (Escherichia coli): 100 nM (≈ 0.0681 µg/mL)
- MIC (Escherichia coli CFT073): 12000 nM (≈ 8.17 µg/mL)
- MIC [3]: 100 µM (≈ 68.1 µg/mL)

SMILES: CCCCCC[C@H]1OCCNC(=O)[C@H]([C@H](C)O)NC(=O)[C@H](CN)NC(=O)[C@H](C2CCCCC2)NC(=O)[C@H](CC(C)C)N(C)C(=O)[C@@H]1C (cyclo([Chg][Dap][aThr][X9][NMeL]))
- remaining at 6 h [4]: 99%
- remaining at 6 h [5]: 96%
- MIC (Escherichia coli): 140 nM (≈ 0.0934 µg/mL)
- MIC (Escherichia coli CFT073): 8700 nM (≈ 5.8 µg/mL)
- MIC [3]: 100 µM (≈ 66.7 µg/mL)

SMILES: CCCCCC[C@H]1OC[C@@H](CC)NC(=O)[C@H]([C@H](C)O)NC(=O)[C@H](CN)NC(=O)[C@H](C2CCCCC2)NC(=O)[C@H](CC(C)C)N(C)C(=O)[C@@H]1C (cyclo([Chg][Dap][aThr][X10][NMeL]))
- remaining at 24 h [1]: 101%
- remaining at 24 h [2]: 87%
- MIC (Escherichia coli): 24 nM (≈ 0.0167 µg/mL)
- MIC (Escherichia coli CFT073): 2200 nM (≈ 1.53 µg/mL)
- MIC [3]: 50 µM (≈ 34.7 µg/mL)

SMILES: CCCC[C@H]1C(=O)N(C)[C@@H](CC(C)C)C(=O)N[C@@H](C2CCCCC2)C(=O)N[C@@H](CN)C(=O)N[C@@H]([C@H](C)O)C(=O)N[C@H](C)CN1CCCC (cyclo([Chg][Dap][aThr][dAlaψ(CH2NBu)Nle][NMeL]))
- logD [6]: 3.4
- remaining at 24 h [1]: 97%
- remaining at 24 h [2]: 89%
- remaining at 24 h [7]: 102%
- fraction unbound [8]: 0.005
- fraction unbound [9]: 0.004
- CLhep predicted [10]: 27 mL/min/kg
- CLhep predicted [11]: 77 mL/min/kg
- clearance [12]: 53 mL/min/kg
- half-life [13]: 156 min
- MIC (Escherichia coli): 17 nM (≈ 0.0116 µg/mL)
- MIC (Escherichia coli CFT073): 1600 nM (≈ 1.09 µg/mL)
- MIC [3]: 71 µM (≈ 48.3 µg/mL)

SMILES: CCC[C@H]1C(=O)N[C@@H](C2CCCCCC2)C(=O)N[C@@H](CN)C(=O)N[C@@H](CO[C@H]2C[C@H](N)C2)C(=O)N[C@H](C)CO[C@H](CC2CC3(CCC3)C2)[C@@H](C)C(=O)N1C (cyclo([Dap]S(Cyclobutyl(trans-3-NH2))[X3][NMeNva][Gly(cHept)]))
- logD [6]: 2.2
- remaining at 24 h [1]: 103%
- remaining at 24 h [2]: 84%
- remaining at 24 h [7]: 90%
- fraction unbound [8]: 0.022
- fraction unbound [9]: 0.007
- CLhep predicted [10]: 28 mL/min/kg
- CLhep predicted [11]: 48 mL/min/kg
- clearance [12]: 40 mL/min/kg
- half-life [13]: 192 min
- clearance [14]: 11 mL/min/kg
- half-life [15]: 240 min
- MIC (Escherichia coli CFT073): 2200 nM (≈ 1.67 µg/mL)
- MIC [3]: 25 µM (≈ 19 µg/mL)
- MIC (Enterobacter cloacae): 6.3 µM (≈ 4.79 µg/mL)
- MIC (Klebsiella pneumoniae): 8.8 µM (≈ 6.69 µg/mL)
- MIC (Pseudomonas aeruginosa): 71 µM (≈ 54 µg/mL)
- MIC (Acinetobacter baumannii): 18 µM (≈ 13.7 µg/mL)

SMILES: CCC[C@H]1C(=O)N[C@@H](C2CCCCCC2)C(=O)N[C@@H](CN)C(=O)N[C@@H](CO[C@H]2C[C@H](N)C2)C(=O)N[C@H](C)CO[C@H](CC2C[C@H]3CC[C@@H](C2)C3)[C@@H](C)C(=O)N1C (stereo partly drawn) (cyclo([Dap]S(Cyclobutyl(trans-3-NH2))[X6][NMeNva][Gly(cHept)]))
- logD [6]: 1.7
- remaining at 24 h [1]: 99%
- remaining at 24 h [2]: 95%
- remaining at 24 h [7]: 94%
- fraction unbound [8]: 0.026
- fraction unbound [9]: 0.003
- CLhep predicted [10]: 21 mL/min/kg
- CLhep predicted [11]: 41 mL/min/kg
- clearance [12]: 15 mL/min/kg
- half-life [13]: 348 min
- clearance [14]: 17 mL/min/kg
- half-life [15]: 126 min
- MIC (Escherichia coli CFT073): 780 nM (≈ 0.604 µg/mL)
- MIC [3]: 50 µM (≈ 38.7 µg/mL)
- MIC (Enterobacter cloacae): 3.1 µM (≈ 2.4 µg/mL)
- MIC (Klebsiella pneumoniae): 8.8 µM (≈ 6.81 µg/mL)
- MIC (Pseudomonas aeruginosa): 100 µM (≈ 77.4 µg/mL)
- MIC (Acinetobacter baumannii): 25 µM (≈ 19.4 µg/mL)
- EC50 (Jurkat): > 100 µM

SMILES: CCC[C@H]1C(=O)N[C@@H](C2CCCCCC2)C(=O)N[C@@H](CN)C(=O)N[C@@H](COCCCNCCCN)C(=O)N[C@H](C)CO[C@H](CC2CC3(CCC3)C2)[C@@H](C)C(=O)N1C (cyclo([Dap]S(X5)[X3][NMeNva][Gly(cHept)]))
- logD [6]: 0.7
- remaining at 24 h [1]: 103%
- remaining at 24 h [2]: 106%
- remaining at 24 h [7]: 118%
- fraction unbound [8]: 0.025
- fraction unbound [9]: 0.001
- CLhep predicted [11]: 53 mL/min/kg
- clearance [14]: 12 mL/min/kg
- half-life [15]: 276 min
- MIC (Escherichia coli CFT073): 1600 nM (≈ 1.29 µg/mL)
- MIC [3]: 18 µM (≈ 14.5 µg/mL)
- MIC (Enterobacter cloacae): 3.1 µM (≈ 2.5 µg/mL)
- MIC (Klebsiella pneumoniae): 3.1 µM (≈ 2.5 µg/mL)
- MIC (Pseudomonas aeruginosa): 50 µM (≈ 40.3 µg/mL)
- MIC (Acinetobacter baumannii): 50 µM (≈ 40.3 µg/mL)
- EC50 (Jurkat): > 50 µM

SMILES: CCC[C@H]1C(=O)N[C@@H](C2CCCCCC2)C(=O)N[C@@H](CN)C(=O)N[C@@H](COCCCNCCCN)C(=O)N[C@H](C)CO[C@H](CC2C[C@H]3CC[C@@H](C2)C3)[C@@H](C)C(=O)N1C (stereo partly drawn) (cyclo([Dap]S(X5)[X6][NMeNva][Gly(cHept)]))
- logD [6]: 0.2
- fraction unbound [8]: 0.026
- fraction unbound [9]: 0.004
- clearance [14]: 68 mL/min/kg
- half-life [15]: 150 min
- MIC (Escherichia coli CFT073): 780 nM (≈ 0.639 µg/mL)
- MIC [3]: 12 µM (≈ 9.83 µg/mL)
- MIC (Enterobacter cloacae): 1.6 µM (≈ 1.31 µg/mL)
- MIC (Klebsiella pneumoniae): 1.6 µM (≈ 1.31 µg/mL)
- MIC (Pseudomonas aeruginosa): 12 µM (≈ 9.83 µg/mL)
- MIC (Acinetobacter baumannii): 25 µM (≈ 20.5 µg/mL)
- EC50 (Jurkat): > 100 µM
